ChEMBL document CHEMBL1122137, “Antiinflammatory properties of 8-aryl-5-isopropyl-2H-1,3-dioxolo[4,5-g]quinazolin-6(5H)-ones and -thiones” (1982)

How the values were obtained:
Assay type in all cases: functional
Rattus norvegicus [1] = experiment: Inhibition of carrageenan edema in rats was determined after peroral administration of 100 mg/kg; conditions: route oral
Procedure, shortened: (§1)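 Male Wistar rats (150–175 g) dosed orally, in mg/kg, as a suspension in 0.5% carboxymethylcellulose (1 mL/kg), 1 h before subplantar injection of 0.1 mL of 1% Type 402 carrageenin. Paw edema measured by electronic plethysmography at 3 h. Swelling (3 h minus 0 h) per rat; treated-group mean expressed as percent of vehicle-control mean.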

Rattus norvegicus [2] = experiment: Inhibition of carrageenan edema in adrenalectomized rats was determined after peroral administration; conditions: po
Procedure, shortened: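 Carrageenin paw edema run as in intact rats, but male Wistar rats were bilaterally adrenalectomized under ether and allowed 7 days to recover. They drank 1.0% NaCl plus 2.5% dextrose and ate standard chow. Oral dosing in 0.5% CMC 1 h before subplantar 1% carrageenin. Plethysmographic swelling at 3 h, as percent of vehicle-treated controls.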

Rattus norvegicus [3] = experiment: Bronchoconstrictor effect of bradykinin was determined after intravenous administration in rats
Rattus norvegicus [4] = experiment: Nonnarcotic analgesic effect was determined after peroral administration in rats; conditions: po, read-out: MED
Rattus norvegicus [5] = species: Rattus norvegicus; experiment: Inhibition of the development of adjuvant-induced polyarthritis in rats was determined
Rattus norvegicus [6] = experiment: Inhibition of carrageenan edema in normal rats was determined after peroral administration; conditions: po; procedure, shortened: as §1
Rattus norvegicus [7] = experiment: Bronchoconstrictor effect of bradykinin was determined after intravenous administration in rats.
Rattus norvegicus [8] = experiment: Nonnarcotic analgesic effect was determined after peroral administration in rats.; conditions: po, read-out: MED

## CC(C)n1c(=O)nc(-c2ccc(OCc3ccccc3)cc2)c2cc3c(cc21)OCO3
Rattus norvegicus [1]
  inhibition in vivo at 100 mg/kg: 17%

## CC(C)n1c(=S)nc(-c2ccc(F)cc2)c2cc3c(cc21)OCO3
Rattus norvegicus [1]
  inhibition in vivo at 100 mg/kg: 49%

## CC(C)n1c(=O)nc(-c2cccc(F)c2)c2cc3c(cc21)OCO3
Rattus norvegicus [2]
  ED50: 14 mg/kg
Rattus norvegicus [3]
  ED50: 0.05 mg/kg
Rattus norvegicus [1]
  ED50: 9 mg/kg
Rattus norvegicus [4]
  minimal effective dose: 11 mg/kg
Rattus norvegicus [5]
  ED50: 9 mg/kg
Rattus norvegicus [6]
  ED50: 9 mg/kg

## CC(C)n1c(=S)nc(-c2cccc(F)c2)c2cc3c(cc21)OCO3
Rattus norvegicus [1]
  inhibition in vivo at 100 mg/kg: 36%

## CC(C)n1c(=S)nc(-c2cccc([N+](=O)[O-])c2)c2cc3c(cc21)OCO3
Rattus norvegicus [1]
  inhibition in vivo at 100 mg/kg: 0%

## CC(C)n1c(=O)nc(-c2ccccc2)c2cc3c(cc21)OCO3
Rattus norvegicus [2]
  ED50: 9 mg/kg
Rattus norvegicus [1]
  ED50: 7 mg/kg
Rattus norvegicus [4]
  minimal effective dose: 50 mg/kg
Rattus norvegicus [7]
  ED50: 0.012 mg/kg
Rattus norvegicus [5]
  ED50: 3 mg/kg
Rattus norvegicus [6]
  ED50: 8 mg/kg

## CC(C)n1c(=O)nc(-c2cccc([N+](=O)[O-])c2)c2cc3c(cc21)OCO3
Rattus norvegicus [1]
  inhibition in vivo at 100 mg/kg: 28%

## CC(C)n1c(=O)nc(-c2ccc(C(=O)O)cc2)c2cc3c(cc21)OCO3
Rattus norvegicus [1]
  inhibition in vivo at 100 mg/kg: 33%

## CC(C)n1c(=O)nc(-c2ccc(F)cc2)c2cc3c(cc21)OCO3
Rattus norvegicus [2]
  ED50: 20 mg/kg
Rattus norvegicus [1]
  ED50: 8 mg/kg
Rattus norvegicus [4]
  minimal effective dose: 4 mg/kg
Rattus norvegicus [7]
  ED50: 0.17 mg/kg
Rattus norvegicus [5]
  ED50: 6 mg/kg
Rattus norvegicus [6]
  ED50: 8 mg/kg

## Cc1ccccc1C1NC(=O)N(C(C)C)c2cc3c(cc21)OCO3 (stereo unspecified)
Rattus norvegicus [1]
  ED50: 50 mg/kg

## COc1cccc(-c2nc(=O)n(C(C)C)c3cc4c(cc23)OCO4)c1
Rattus norvegicus [1]
  inhibition in vivo at 100 mg/kg: 12%

## CC(C)n1c(=O)nc(-c2ccc3c(c2)OCO3)c2cc3c(cc21)OCO3
Rattus norvegicus [1]
  inhibition in vivo at 100 mg/kg: 21%

## Cc1ccc(-c2nc(=O)n(C(C)C)c3cc4c(cc23)OCO4)cc1
Rattus norvegicus [1]
  inhibition in vivo at 100 mg/kg: 22%

## Cc1ccccc1-c1nc(=O)n(C(C)C)c2cc3c(cc12)OCO3
Rattus norvegicus [1]
  ED50: 65 mg/kg

## CC(C)n1c(=O)nc(-c2ccccc2[N+](=O)[O-])c2cc3c(cc21)OCO3
Rattus norvegicus [1]
  ED50: 39 mg/kg

## CC(C)c1ccc(-c2nc(=S)n(C(C)C)c3cc4c(cc23)OCO4)cc1
Rattus norvegicus [1]
  inhibition in vivo at 100 mg/kg: 10%

## CC(C)n1c(=O)nc(-c2ccc(Cl)c(Cl)c2)c2cc3c(cc21)OCO3
Rattus norvegicus [1]
  inhibition in vivo at 100 mg/kg: 30%

## CC(C)n1c(=S)nc(-c2ccccc2)c2cc3c(cc21)OCO3
Rattus norvegicus [1]
  ED50: 7 mg/kg
Rattus norvegicus [7]
  ED50: 0.047 mg/kg
Rattus norvegicus [5]
  ED50: 6 mg/kg
Rattus norvegicus [6]
  ED50: 7 mg/kg

## COc1ccc2c(c1)c(CC(=O)O)c(C)n2C(=O)c1ccc(Cl)cc1 [INDOMETHACIN]
Rattus norvegicus [2]
  ED50: 6 mg/kg
Rattus norvegicus [1]
  ED50: 5 mg/kg
Rattus norvegicus [5]
  ED50: 0.1 mg/kg
Rattus norvegicus [6]
  ED50: 5 mg/kg
Rattus norvegicus [8]
  minimal effective dose: 4 mg/kg

## CCCCC1C(=O)N(c2ccccc2)N(c2ccccc2)C1=O [PHENYLBUTAZONE]
Rattus norvegicus [2]
  ED50: 30 mg/kg
Rattus norvegicus [1]
  ED50: 25 mg/kg
Rattus norvegicus [5]
  ED50: 5 mg/kg
Rattus norvegicus [6]
  ED50: 25 mg/kg
Rattus norvegicus [8]
  minimal effective dose: 9 mg/kg

## Cc1ccc2c(-c3ccccc3)nc(=O)n(C(C)C)c2c1 [PROQUAZONE]
Rattus norvegicus [2]
  ED50: 6 mg/kg
Rattus norvegicus [1]
  ED50: 5 mg/kg
Rattus norvegicus [5]
  ED50: 1 mg/kg
Rattus norvegicus [6]
  ED50: 5 mg/kg
Rattus norvegicus [8]
  minimal effective dose: 1 mg/kg
